# Measurements of several laboratories.
# Each line is one published result; the experiments were not run side by side.
# SQLE: Squalene monooxygenase (SQLE, Homo sapiens, UniProt Q14534)
# ADRA1A: Alpha-1A adrenergic receptor (ADRA1A, Homo sapiens, UniProt P35348)
SMILES,target,read-out,action,technique,measurement,value
CC(=O)c1ccc2c(c1)N(CCCN1CCC(CCO)CC1)c1ccccc1S2,SQLE,enzyme activity,inhibitor,,Ki,0.68 µM
CC(C)C[C@H](NC(=O)[C@H](Cc1ccccc1)NC(=O)c1cnccn1)B(O)O,"ATP-dependent Clp protease proteolytic subunit, mitochondrial (CLPP, Homo sapiens, UniProt Q16740)",binding,,,Kd,45 µM
O=C(O)[C@H]1O[C@@H](Oc2cc3oc(-c4ccccc4)cc(=O)c3c(O)c2O)[C@H](O)[C@@H](O)[C@@H]1O,SQLE,enzyme activity,inhibitor,,Ki,1.75 µM
Cc1cc(Oc2ncccc2CN2CCN(C(c3ccccc3)c3ccccc3)CC2)ccc1-c1c(C)c(=O)[nH]c(=O)n1C,ADRA1A,ligand displacement,,radioligand,Ki,0.885 µM
NC(=O)c1ccc[n+]([C@@H]2O[C@H](COP(=O)([O-])OP(=O)(O)OC[C@H]3O[C@@H](n4cnc5c(N)ncnc54)[C@H](O)[C@@H]3O)[C@@H](O)[C@H]2O)c1,"Dihydrolipoyl dehydrogenase, mitochondrial (DLD, Homo sapiens, UniProt P09622, K430Q)",binding,,SPR,Kd,1.14 µM
O=C[C@H](O)[C@@H](O)[C@H](O)[C@H](O)COP(=O)(O)O,"Hexokinase HKDC1 (Homo sapiens, UniProt Q2TB90)",enzyme activity,inhibitor,absorbance,Ki,> 1000 µM
Cc1cc2nc3c(=O)[nH]c(=O)nc-3n(C[C@H](O)[C@H](O)[C@H](O)COP(=O)(O)OP(=O)(O)OC[C@H]3O[C@@H](n4cnc5c(N)ncnc54)[C@H](O)[C@@H]3O)c2cc1C,"Dihydrolipoyl dehydrogenase, mitochondrial (DLD, Homo sapiens, UniProt P09622)",binding,,SPR,Kd,1.27 µM
Cc1cc(Oc2ncccc2CN2CCN(c3ccccc3C#N)CC2)ccc1-c1c(C)c(=O)[nH]c(=O)n1C,ADRA1A,ligand displacement,,radioligand,Ki,1.21 µM
CN(C)C(=O)c1cc2cnc(Nc3ccc(C(=O)NCCCCCCOc4cccc5c4C(=O)N(C4CCC(=O)NC4=O)C5=O)cc3)nc2n1C1CCCC1 (centres unmarked),"High affinity nerve growth factor receptor (NTRK1, Homo sapiens, UniProt P04629)",binding,,competition with immobilised ligand,Kd,< 0.2 µM
Nc1ccn(C[C@@H](CO)OCP(=O)(O)O)c(=O)n1,"Solute carrier family 22 member 6 (SLC22A6, Homo sapiens, UniProt Q4U2R8, S231A)",transporter uptake,inhibitor,fluorescence,IC50,344 µM
Cc1ccc(N2CCN(Cc3cccnc3Oc3ccc(-c4c(C)c(=O)[nH]c(=O)n4C)c(C)c3)CC2)cc1C,ADRA1A,ligand displacement,,radioligand,Ki,3.42 µM
